Measurements reported in PMC5743405 (International Journal of Oncology, 2017).
Where two headings read alike, the source gives them in different places.

Columns and labels:
CCR4 = experiment: PathHunter β-arrestin; type: cell-based; conditions: antagonist mode, 6 μM
Summary of the method: (§1)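 Engineered cells express the receptor fused to one β-galactosidase fragment (ED) and β-arrestin fused to the complementing fragment (EA). Receptor activation recruits β-arrestin, which restores enzyme activity, and this is read by chemiluminescence (RLU). Agonist % activity is 100% × (test − vehicle)/(maximal control ligand − vehicle). Antagonist mode is challenged with an EC80 control agonist, and % inhibition is 100% × (1 − (test − vehicle)/(EC80 − vehicle)). Hits require >30% activity or >35% inhibition, plus a 3×SD RLU margin.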

MC3R = experiment: PathHunter β-arrestin; type: cell-based; conditions: 6 μM
Summary of the method: (§2)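 Vendor-run (DiscoveRx) PathHunter enzyme fragment complementation. β-Arrestin carries the EA fragment and the receptor carries ED; recruitment restores β-gal activity, read by chemiluminescence (RLU). Agonist % activity = vehicle-subtracted RLU relative to max control ligand (gpcrMAX) or to vehicle (orphanMAX). Antagonist % inhibition = 100% × (1 − vehicle-subtracted sample RLU / vehicle-subtracted EC80 agonist control RLU).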

MCHR2 = experiment: PathHunter β-arrestin; type: cell-based; conditions: 6 μM
Summary of the method: as §2

CCR8 = experiment: PathHunter β-arrestin; type: cell-based; conditions: antagonist mode, 6 μM
Summary of the method: as §1

P2RY12 = experiment: PathHunter β-arrestin; type: cell-based; conditions: 6 μM
Summary of the method: (§3)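 β-Arrestin recruitment to GPCR read by β-galactosidase fragment complementation and chemiluminescence. Agonist: % = 100 × (test − vehicle)/(max control ligand − vehicle), hit at >30% and RLU > baseline + 3 SD. Antagonist, against EC80 agonist: % inhibition = 100 × (1 − (test − vehicle)/(EC80 − vehicle)), hit at >35% and RLU < EC80 − 3 SD.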

[1] = tested on: chondrosarcoma cell growth; conditions: cited from earlier work
AVPR1A = experiment: PathHunter β-arrestin; type: cell-based; conditions: antagonist mode, 6 μM
Summary of the method: (§4)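 β-Arrestin recruitment assay: the enzyme acceptor is fused to β-arrestin and the ED fragment to the GPCR. Recruitment restores β-galactosidase, read by chemiluminescence. % activity = 100% × (test − vehicle)/(max control ligand − vehicle). % inhibition = 100% × (1 − (test − vehicle)/(EC80 control − vehicle)). An agonist hit needs >30% activity and RLU > baseline + 3×SD. An antagonist hit needs >35% inhibition and RLU < EC80 RLU − 3×SD.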

CCKAR = experiment: PathHunter β-arrestin; type: cell-based; conditions: antagonist mode, 6 μM
Summary of the method: as §4

CCR9 = experiment: PathHunter β-arrestin; type: cell-based; conditions: 6 μM
Summary of the method: as §1

DRD2L = experiment: PathHunter β-arrestin; type: cell-based; conditions: antagonist mode, 6 μM
Summary of the method: as §1

TSHR(L) = experiment: PathHunter β-arrestin; type: cell-based; conditions: antagonist mode, 6 μM
KISS1R = experiment: PathHunter β-arrestin; type: cell-based; conditions: 6 μM
Summary of the method: as §2

GPR103 = experiment: PathHunter β-arrestin; type: cell-based; conditions: 6 μM
Summary of the method: as §2

CXCR7 = experiment: PathHunter β-arrestin; type: cell-based; conditions: antagonist mode, 6 μM
Summary of the method: as §1

GPCR receptors = experiment: PathHunter β-arrestin gpcrMAX panel, antagonist mode; type: cell-based; conditions: summary of Table II
Summary of the method: (§5)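 GPCR-ED fusion and β-arrestin-EA fusion; arrestin recruitment restores β-galactosidase, read by chemiluminescence. Antagonist mode uses EC80 agonist challenge. % inhibition = 100 × (1 − (test − vehicle RLU)/(EC80 control − vehicle RLU)). Hit requires >35% inhibition and mean RLU below EC80 RLU − 3 × EC80 SD.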

EDG5 = experiment: PathHunter β-arrestin; type: cell-based; conditions: 6 μM
Summary of the method: as §1

OPRL1 = experiment: PathHunter β-arrestin; type: cell-based; conditions: antagonist mode, 6 μM
Summary of the method: as §5

HTR1F = experiment: PathHunter β-arrestin; type: cell-based; conditions: 6 μM
Summary of the method: as §2

LTB4R = experiment: PathHunter β-arrestin; type: cell-based; conditions: agonist mode, 6 μM
Summary of the method: as §2

VIPR2 = experiment: PathHunter β-arrestin; type: cell-based; conditions: 6 μM
Summary of the method: as §3

AGTR1 = experiment: PathHunter β-arrestin; type: cell-based; conditions: agonist mode, 6 μM
Summary of the method: as §4

ADRA2C = experiment: PathHunter β-arrestin; type: cell-based; conditions: antagonist mode, 6 μM
Summary of the method: as §4

CCR7 = experiment: PathHunter β-arrestin; type: cell-based; conditions: 6 μM
Summary of the method: as §1

GPR35 = experiment: PathHunter β-arrestin; type: cell-based; conditions: 6 μM
Summary of the method: as §2

FPRL1 = experiment: PathHunter β-arrestin; type: cell-based; conditions: antagonist mode, 6 μM
Summary of the method: as §1

EBI2 = experiment: PathHunter β-arrestin; type: cell-based; conditions: antagonist mode, 6 μM
Summary of the method: as §1

Substance: Proline rich polypeptide 1 [PRP-1]
- % Inhibition (CCR4): 2%
- % Activity (MC3R; agonist mode): 3%
- % Inhibition (MC3R; antagonist mode): −6%
- % Activity (MCHR2; agonist mode): 1%
- % Inhibition (MCHR2; antagonist mode): −3%
- % Inhibition (CCR8): −4%
- % Activity (P2RY12; agonist mode): 1%
- % Inhibition (P2RY12; antagonist mode): 8%
- inhibition of chondrosarcoma cell growth ([1]; ref [4],[5]): 80–90%
- inhibition of chondrosarcoma cell growth ([1]; ref [4],[6]): > 80%
- % Inhibition (AVPR1A): −1%
- % Inhibition (CCKAR): −3%
- % Activity (CCR9; agonist mode): 1%
- % Inhibition (CCR9; antagonist mode): −6%
- % Inhibition (DRD2L): 2%
- % Inhibition (TSHR(L)): −4%
- % Activity (KISS1R; agonist mode): 1%
- % Inhibition (KISS1R; antagonist mode): 3%
- % Activity (GPR103; agonist mode): 2%
- % Inhibition (GPR103; antagonist mode): 6%
- % Inhibition (CXCR7): −2%
- GPCR coupling, antagonist mode (GPCR receptors): no indication that PRP-1 was G protein coupled
- % Activity (EDG5; agonist mode): 1%
- % Inhibition (EDG5; antagonist mode): −8%
- % Inhibition (OPRL1): −7%
- % Activity (HTR1F; agonist mode): 2%
- % Inhibition (HTR1F; antagonist mode): 2%
- % Activity (LTB4R): 1%
- % Activity (VIPR2; agonist mode): 1%
- % Inhibition (VIPR2; antagonist mode): −3%
- % Activity (AGTR1): 2%
- % Inhibition (ADRA2C): −4%
- % Activity (CCR7; agonist mode): 1%
- % Inhibition (CCR7; antagonist mode): −2%
- % Activity (GPR35; agonist mode): 1%
- % Inhibition (GPR35; antagonist mode): −6%
- % Inhibition (FPRL1): −2%
- % Inhibition (EBI2): −1%
